# Like-named read-outs stand apart in the source and are kept apart here.
# What was measured:
# Plasmodium falciparum [1] = test: Asexual parasite clearance parameters; format: in vivo; details: P falciparum
# Summary of the method: (§1)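 Parasitaemia was counted by microscopy before one oral dose of the test compound and every 4 h over days 0–3. If two consecutive negative readings were not reached, the stay was extended to 7 days with counts every 6 h until clearance. Clearance kinetics, including lag time before parasite decline, followed WWARN statistical procedures. Kaplan-Meier analyses used a modified ITT population.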
# [2] = tested on: Plasmodium falciparum DHODH; details: cited from earlier work
# P falciparum [3] = details: single dose of 400 mg administered 1 day before parasite challenge; cited from earlier work
# P falciparum [4] = details: for a 60 kg patient; cited from earlier work
# [5] = tested on: P falciparum and P vivax field isolates; details: ex-vivo; cited from earlier work
# [6] = Adverse events in malaria patients; format: in vivo, human
# Summary of the method: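 Patients received one oral dose of the test compound in suspension: 400 or 250 mg for P falciparum, and 400, 600 or 800 mg for P vivax. They were kept in clinic with checks every 4 h over days 0–3. Safety follow-up lasted 35 days. Safety was analysed in all patients who received at least one dose.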
# Plasmodium vivax [7] = test: Asexual parasite clearance parameters; format: in vivo; details: P vivax
# Summary of the method: as §1
# Plasmodium vivax [8] = test: Gametocytaemia by microscopy; format: in vivo; details: cohort 2b, P vivax, 600 mg
# Summary of the method: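 Patients with P vivax malaria received one oral dose of the test compound: 400 mg in cohort 1b or 600 mg in cohort 2b. Gametocytaemia was assessed by microscopy throughout the 28-day follow-up. The measure was conversion from microscopy-negative at the start of treatment to gametocyte-positive.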
# Plasmodium vivax [9] = test: Phase 2a single-dose efficacy: crude cure, thick blood smear microscopy; format: in vivo
# Summary of the method: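 P vivax patients (1000–35 000 asexual parasites per μL) received one oral dose of 400, 600 or 800 mg. Crude cure meant clearance of asexual parasites within 7 days with no later recurrence, read by thick smear microscopy without PCR adjustment. It was scored at day 14, and cure at day 28. Rescue treatment was given if parasites remained at day 7. Analysis used ITT and per-protocol populations.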
# [10] = 12-lead and Holter ECG safety analysis in malaria patients; format: in vivo, human
# Summary of the method: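 Adults with uncomplicated malaria (18–70 years, 45–90 kg) received one oral dose of the test compound in suspension, ideally fasted. QT interval was corrected by Fridericia (QTcF) and compared with baseline. PR and QRS intervals were also recorded during the study.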
# PvDHODH enzyme = details: truncated recombinant enzymes; cited from earlier work
# [11] = tested on: P. falciparum Dd2 B2 clone; details: dhodh Gly181Cys mutation; cited from earlier work
# Plasmodium falciparum [12] = test: Phase 2a single-dose efficacy: PCR-adjusted ACPR, thick blood smear microscopy; format: in vivo; details: P falciparum
# Summary of the method: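 P falciparum patients (1000–35 000 asexual parasites per μL) received one oral dose of 400 or 250 mg. Treatment failure was read by thick blood smear microscopy; the first cohort initially used quantitative PCR. PCR adjustment distinguished recrudescence from new infection. ACPR was scored at days 14 and 28. ITT included all dosed patients; per-protocol excluded those who vomited, took other medication, had protocol violations or lacked data.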
# [13] = Pharmacokinetics in malaria patients; format: in vivo, human
# Summary of the method: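 A further sample was taken on day 5 or 7, depending on day-3 parasitaemia. Later samples were taken on days 10–11, 14, 17–18, 21, 24–25, 28 and 35. Parameters were AUC0-t, AUC0-168, AUC0-inf, Cmax, tmax, t1/2, C168h and λinf.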
# P. falciparum = test: MIC/MPC estimate from nadir of parasitaemia in recrudescing patients; format: in vivo, Plasmodium falciparum; details: 400 mg
# [14] = cited from earlier work
# [15] = cohort 1a (n=13), P falciparum, 400 mg
# [16] = cohort 1b (n=5), P vivax, 400 mg
# [17] = cohort 2a (n=11), P falciparum, 250 mg
# [18] = cohort 2b (n=9), P vivax, 600 mg
# [19] = cohort 3b (n=7), P vivax, 800 mg
smiles,measurement,setting,value
Cc1cc(Nc2ccc(S(F)(F)(F)(F)F)cc2)n2nc(C(C)(F)F)nc2n1 [DSM265],Profiles with lag,"Plasmodium falciparum [1]; cohort 1a, 400 mg, 8 profiles analysed",4
same,Profiles with lag,"Plasmodium falciparum [1]; cohort 2a, 250 mg, 7 profiles analysed",5
same,in-vitro selectivity for Plasmodium falciparum DHODH over its human ortholog,[2],very high
same,protection from infection,P falciparum [3],complete protection
same,predicted efficacious single curative dose,P falciparum [4],340 mg
same,efficacy for P falciparum compared with P vivax,[5],five-times better
same,patients with headache,[6]; all 45 patients,40%
same,patients with pyrexia,[6]; all 45 patients,44%
same,abnormal haematology laboratory results considered clinically significant,[6]; all patients,No patients
same,treatment-related serious adverse events or adverse events leading to study discontinuation,[6]; all patients,no patients
same,Adverse event of special interest,[6]; [15],2 (15%) number of patients (%)
same,Any adverse event,[6]; [15],10 (77%) number of patients (%)
same,Serious adverse event,[6]; [15],0 number of patients (%)
same,Severe adverse event,[6]; [15],0 number of patients (%)
same,Treatment-related adverse event,[6]; [15],3 (23%) number of patients (%)
same,Adverse event of special interest,[6]; [16],0 number of patients (%)
same,Any adverse event,[6]; [16],4 (80%) number of patients (%)
same,Serious adverse event,[6]; [16],0 number of patients (%)
same,Severe adverse event,[6]; [16],1 (20%) number of patients (%)
same,Treatment-related adverse event,[6]; [16],1 (20%) number of patients (%)
same,Adverse event of special interest,[6]; [17],3 (27%) number of patients (%)
same,Any adverse event,[6]; [17],7 (64%) number of patients (%)
same,Serious adverse event,[6]; [17],1 (9%) number of patients (%)
same,Severe adverse event,[6]; [17],2 (18%) number of patients (%)
same,Treatment-related adverse event,[6]; [17],2 (18%) number of patients (%)
same,Adverse event of special interest,[6]; [18],1 (11%) number of patients (%)
same,Any adverse event,[6]; [18],7 (78%) number of patients (%)
same,Serious adverse event,[6]; [18],0 number of patients (%)
same,Severe adverse event,[6]; [18],0 number of patients (%)
same,Treatment-related adverse event,[6]; [18],0 number of patients (%)
same,Adverse event of special interest,[6]; [19],0 number of patients (%)
same,Any adverse event,[6]; [19],6 (86%) number of patients (%)
same,Serious adverse event,[6]; [19],0 number of patients (%)
same,Severe adverse event,[6]; [19],0 number of patients (%)
same,Treatment-related adverse event,[6]; [19],0 number of patients (%)
same,tolerability,"[6]; single oral dose 250-800 mg, all patients",well tolerated
same,Profiles with lag,"Plasmodium vivax [7]; cohort 1b, 400 mg, 4 profiles analysed",3
same,Profiles with lag,"Plasmodium vivax [7]; cohort 2b, 600 mg, 9 profiles analysed",3
same,Profiles with lag,"Plasmodium vivax [7]; cohort 3b, 800 mg, 6 profiles analysed",1
same,patients negative for gametocytaemia at baseline who became positive,Plasmodium vivax [8],13%
same,patients achieving crude cure at day 14,"Plasmodium vivax [9]; P vivax, 400 mg, ITT (five patients)",none
same,patients achieving crude cure at day 14,"Plasmodium vivax [9]; P vivax, 400 mg, per-protocol (four patients)",none
same,patients achieving crude cure at day 14,"Plasmodium vivax [9]; P vivax, 600 mg, ITT",33%
same,patients achieving crude cure at day 14,"Plasmodium vivax [9]; P vivax, 600 mg, per-protocol",50%
same,patients achieving crude cure at day 14,"Plasmodium vivax [9]; P vivax, 800 mg, ITT",14%
same,patients achieving crude cure at day 14,"Plasmodium vivax [9]; P vivax, 800 mg, per-protocol",25%
same,patients achieving a cure at day 28,"Plasmodium vivax [9]; P vivax, all doses",No patients
same,P vivax clearance,"Plasmodium vivax [9]; within the first 100 h, doses of 600 mg and 800 mg",99–100%
same,values for QTcF recorded,[10]; in a few patients,450 to 500 ms
same,QTcF changes from baseline,[10]; more patients with P falciparum than P vivax,30 to 60 ms
same,IC50 for the PvDHODH enzyme relative to PfDHODH,PvDHODH enzyme,two times higher
same,reduction in potency,[11],26 times
same,patients achieving ACPR at day 28,"Plasmodium falciparum [12]; 250 mg, ITT",55%
same,patients achieving PCR-adjusted ACPR at day 14,"Plasmodium falciparum [12]; 250 mg, ITT",73%
same,patients achieving ACPR at day 28,"Plasmodium falciparum [12]; 250 mg, per-protocol",60%
same,patients achieving PCR-adjusted ACPR at day 14,"Plasmodium falciparum [12]; 250 mg, per-protocol",80%
same,patients achieving PCR-adjusted ACPR at day 14,"Plasmodium falciparum [12]; 400 mg single oral dose, per-protocol",100%
same,patients achieving ACPR at day 28,"Plasmodium falciparum [12]; 400 mg, ITT",69%
same,patients achieving PCR-adjusted ACPR at day 14,"Plasmodium falciparum [12]; 400 mg, ITT",85%
same,patients achieving ACPR at day 28,"Plasmodium falciparum [12]; 400 mg, per-protocol",89%
same,dose proportionality based on Cmax and AUC0-∞,"[13]; P falciparum patients, 250 mg or 400 mg",dose proportional
same,dose proportionality of exposure,"[13]; P vivax patients, 400 mg to 800 mg",slightly subproportional
same,Tmax,"[13]; human, plasma, oral, tmax, seen for the other patients",6 to 8 h
same,estimated duration of exposure greater than the minimum parasiticidal concentration,P. falciparum,around 10 days
same,duration of effectiveness (pharmacokinetic profile),[14]; after a single oral dose in the range of 200–400 mg,more than 8 days
same,tolerability,"[14]; healthy participants, single doses of ≤1200 mg",generally well tolerated
"Cc1cc(Nc2ccc(C(F)(F)F)nc2)n2nc(C(C)(F)F)nc2n1 [DSM421, reference compound]",efficacy for P falciparum compared with P vivax,[5],equal efficacy

# Source: article PMC6060173 (The Lancet. Infectious Diseases, 2018)
